These results are taken from ChEMBL document CHEMBL4706770, “SD-91 as A Potent and Selective STAT3 Degrader Capable of Achieving Complete and Long-Lasting Tumor Regression” (ACS Med Chem Lett, 2021).

Molecules are shown by their SMILES. Calls of active or inactive are those of the source. The calls are words filed in the database; no cut-off is given here.

Data set [1] deals with Mus musculus. Put plainly: In vivo induction of STAT3 degradation in SCID mouse xenografted with human SU-DHL-1 cells assessed as reduction in phosphorylated STAT3 level in tumor tissue at 50 mg/kg, iv measured after 24 hrs by immunoblotting analysis. Format: functional, organism-based. The procedure, abridged:
(§1)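 SCID mice bearing MOLM-16 or SU-DHL-1 xenografts given a single iv dose of 50 mg/kg or dosing vehicle. Tumor lysates immunoblotted for p-STAT3 Y705 and total STAT3 at time points up to 48 h (MOLM-16) and 24 h (SU-DHL-1).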
A general note: Xenograft models place foreign cells or tissue in a host animal.

Data set [2] deals with Mus musculus. Put plainly: In vivo induction of STAT6 degradation in SCID mouse xenografted with human MOLM16 cells assessed as reduction in STAT6 in tumor tissue at 50 mg/kg, iv measured after 24 hrs by immunoblotting analysis. Format: functional, organism-based. The procedure, abridged: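 SCID mice bearing MOLM-16 tumors given a single iv dose of 50 mg/kg or dosing vehicle. Tumor lysates immunoblotted for STAT3, STAT1 and STAT6 at time points from 1 h to at least 24 h.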

The target of data set [3] is Signal transducer and activator of transcription 3 (Homo sapiens, UniProt P40763). Put plainly: Binding affinity to human recombinant STAT3 assessed as dissociation constant incubated for 15 mins by biolayer interferometry. In outline:
(§2)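 Biolayer interferometry with recombinant human STAT1, STAT2, STAT3, STAT4, STAT5A, STAT5B or STAT6 proteins containing their SH2 domain. Compound run in 2× serial dilutions from 200 nM. Kd taken from steady-state fitting of equilibrium responses against concentration using a 1:1 binding model.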
(In general: In BLI a coated tip is dipped into the sample, and binding shifts an interference pattern.)

For data set [4], the system named is Mus musculus. Put plainly: In vivo induction of STAT3 degradation in SCID mouse xenografted with human SU-DHL-1 cells assessed as reduction in total STAT3 level in tumor tissue at 50 mg/kg, iv measured after 24 hrs by immunoblotting analysis. Format: functional, organism-based. In outline:
as §1

Data set [5] has as its target T1, Signal transducer and activator of transcription 1-alpha/beta (Homo sapiens, UniProt P42224).
T1 sequence (P42224 whole entry): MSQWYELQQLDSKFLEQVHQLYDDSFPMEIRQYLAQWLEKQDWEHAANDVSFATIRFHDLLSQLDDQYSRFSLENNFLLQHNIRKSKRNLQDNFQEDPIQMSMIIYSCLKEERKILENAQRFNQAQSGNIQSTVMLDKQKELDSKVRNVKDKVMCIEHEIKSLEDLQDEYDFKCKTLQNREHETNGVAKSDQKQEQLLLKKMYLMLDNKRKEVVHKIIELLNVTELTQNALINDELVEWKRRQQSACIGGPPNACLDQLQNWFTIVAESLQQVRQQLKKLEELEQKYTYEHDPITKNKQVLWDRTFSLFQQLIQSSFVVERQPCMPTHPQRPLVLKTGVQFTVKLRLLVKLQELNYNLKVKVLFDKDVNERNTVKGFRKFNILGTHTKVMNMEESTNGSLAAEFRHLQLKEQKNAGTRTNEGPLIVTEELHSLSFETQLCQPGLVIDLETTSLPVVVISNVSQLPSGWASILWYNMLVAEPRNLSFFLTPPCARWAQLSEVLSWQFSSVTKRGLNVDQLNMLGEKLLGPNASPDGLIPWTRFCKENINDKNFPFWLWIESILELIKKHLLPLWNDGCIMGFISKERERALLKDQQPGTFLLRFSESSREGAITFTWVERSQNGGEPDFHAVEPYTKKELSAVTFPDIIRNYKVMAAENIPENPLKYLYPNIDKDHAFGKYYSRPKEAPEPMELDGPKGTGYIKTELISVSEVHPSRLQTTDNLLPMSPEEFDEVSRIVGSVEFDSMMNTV
Briefly: Binding affinity to human recombinant STAT1 assessed as dissociation constant incubated for 15 mins by biolayer interferometry. In outline:
as §2

Data set [6] is described as follows: Antitumor activity against human MOLM16 cells xenografted in SCID mouse assessed as tumor growth at 25 mg/kg, iv administered weekly measured after 2 weeks relative to control. Format: functional. In outline: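 SCID mice bearing MOLM-16 xenografts given compound iv once weekly at 25 or 50 mg/kg. Tumor volume and body weight measured every 2 days. Growth inhibition expressed against vehicle-treated controls.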

A short description of data set [7]: Drug metabolism in buffer pH 4 assessed as conversion to (2-(((5S,8S,10aR)-8-(((S)-5-amino-1-(benzhydrylamino)-1,5-dioxopentan-2-yl)carbamoyl)-3-(8-(2-(2,6-dioxopiperidin-3-yl)-1-oxoisoindolin-4-yl)oct-7-ynoyl)-6-oxodecahydropyrrolo[1,2-a][1,5]diazocin-5-yl)carbamoyl)-1H-indole-5-carbonyl)phosphonic acid by measured after 2 days at 37 degC by LC/MS/MS analysis. To be noted: time 2.0 day. The procedure, abridged:
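Parent compound incubated in buffer at pH 4 or pH 8, at room temperature or 37 °C. Percentages of the parent, the hydrolysis product and the glutarimide ring-opened product followed over time, up to 96 h.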

In data set [8] the target is T2, Protein cereblon/Signal transducer and activator of transcription 1-alpha/beta (Homo sapiens) (UniProt P42224+Q96SW2). Put plainly: Protac activity at CRBN/STAT1 in human MOLM16 cells assessed as STAT1 degradation at 0.25 to 100 uM incubated for 4 hrs by Western blot analysis. Format: cell-based. Particulars: dose 0.25-100 µM. The procedure, abridged:
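Cells treated 4 h with compounds across 25 nM to 100 μM; STAT proteins detected by Western blot with GAPDH as loading control; STAT3 DC50 estimated by densitometry of STAT3 relative to GAPDH. Applies to MOLM-16 for all STATs, and to SU-DHL-1 and SUP-M2 for STAT3.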
In general terms: In western blotting, separated proteins are transferred to a membrane and probed.

Data set [9] is described as follows: Drug uptake in SCID mouse xenografted with human MOLM16 cells assessed as (2-(((5S,8S,10aR)-8-(((S)-5-amino-1-(benzhydrylamino)-1,5-dioxopentan-2-yl)carbamoyl)-3-(8-(2-(2,6-dioxopiperidin-3-yl)-1-oxoisoindolin-4-yl)oct-7-yno yl)-6-oxodecahydropyrrolo[1,2-a][1,5]diazocin-5-yl)carbamoyl)-1H-indole-5-carbonyl)phosphonic acid level in plasma at 50 mg/kg, iv measured after 1 hrs by LC-MS/MS. Format: ADME, organism-based. To be noted: in vivo. The procedure, abridged: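 SCID mice bearing MOLM-16 xenografts given a single iv dose of 50 mg/kg. Concentrations of parent and hydrolysis product measured in plasma (ng/mL) and tumor tissue (ng/g) at 1, 6 and 24 h.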

The nature of data set [10]: Drug metabolism in complete cell culture medium assessed as (2-(((5S,8S,10aR)-8-(((S)-5-amino-1-(benzhydrylamino)-1,5-dioxopentan-2-yl)carbamoyl)-3-(8-(2-(2,6-dioxopiperidin-3-yl)-1-oxoisoindolin-4-yl)oct-7-ynoyl)-6-oxodecahydropyrrolo[1,2-a][1,5]diazocin-5-yl)carbamoyl)-1H-indole-5-carbonyl)phosphonic acid after 2 hrs. In outline: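 Parent compound incubated in the cell culture medium used for the cellular assays, with or without cells, at 37 °C. Percentages of the hydrolysis product and the glutarimide ring-opened product measured at time points up to 96 h.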

Data set [11] has as its target T2, Protein cereblon/Signal transducer and activator of transcription 1-alpha/beta (Homo sapiens). Put plainly: Protac activity at CRBN/STAT1 in human SUP-M2 cells […] at 0.25 to 100 uM incubated for 4 hrs by Western blot analysis. To be noted: SUPM2, dose lower 0.25 µM. Format: cell-based.

Chain of Signal transducer and activator of transcription 3 (P40763 whole entry, the tested form may be a part): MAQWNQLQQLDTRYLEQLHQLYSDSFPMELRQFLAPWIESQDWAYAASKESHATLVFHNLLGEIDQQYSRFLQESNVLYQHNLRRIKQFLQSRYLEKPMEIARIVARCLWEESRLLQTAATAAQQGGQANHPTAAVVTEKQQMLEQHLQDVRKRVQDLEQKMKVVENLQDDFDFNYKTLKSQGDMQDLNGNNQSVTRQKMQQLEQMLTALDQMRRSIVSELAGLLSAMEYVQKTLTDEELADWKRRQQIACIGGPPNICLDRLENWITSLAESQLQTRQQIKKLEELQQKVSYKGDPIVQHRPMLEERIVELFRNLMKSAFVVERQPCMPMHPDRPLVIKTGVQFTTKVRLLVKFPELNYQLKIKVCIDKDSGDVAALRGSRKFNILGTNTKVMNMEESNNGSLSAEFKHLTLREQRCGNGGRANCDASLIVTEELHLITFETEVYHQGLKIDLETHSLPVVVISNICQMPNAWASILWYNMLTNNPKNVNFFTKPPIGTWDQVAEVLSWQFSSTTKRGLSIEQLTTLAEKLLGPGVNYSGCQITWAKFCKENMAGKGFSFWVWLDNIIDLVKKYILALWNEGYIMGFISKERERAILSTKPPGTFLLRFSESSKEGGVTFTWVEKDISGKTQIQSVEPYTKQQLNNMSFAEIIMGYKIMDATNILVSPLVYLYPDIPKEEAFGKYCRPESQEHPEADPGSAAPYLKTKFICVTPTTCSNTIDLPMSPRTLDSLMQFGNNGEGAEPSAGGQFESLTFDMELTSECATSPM

For orientation: Kd means a measure of binding affinity in units of concentration. As to `NC(=O)CC[C@H](NC(=O)[C@@H]1CC[C@@H]2CCN(C(=O)CCCCCC#Cc3cccc4c3CN(C3CCC(=O)NC3=O)C4=O)C[C@H](NC(=O)c3cc4cc(C(=O)P(=O)(O)O)ccc4[nH]3)C(=O)N21)C(=O)NC(c1ccccc1)c1ccccc1` (stereo partly specified), the result in the data set with Mus musculus [1] and with Mus musculus [4] was Active. In addition, the outcome in the data set on Mus musculus [2] was inactive. Besides, the Kd was 28 nM in [3] and greater than 10 nM in data set [5]. Also, the Activity in data set [6] is 87%.

Take `NC(=O)CC[C@H](NC(=O)[C@@H]1CC[C@@H]2CCN(C(=O)CCCCCC#Cc3cccc4c3CN(C3CCC(=O)NC3=O)C4=O)C[C@H](NC(=O)c3cc4cc(C(F)(F)P(=O)(O)O)ccc4[nH]3)C(=O)N21)C(=O)NC(c1ccccc1)c1ccccc1` (stereo partly specified): the Drug metabolism in [7] and in [10] was 50% in each case. Further, the result in [8] and in data set [11] was inactive. Further, the Drug uptake in data set [9] came to 48476 ng/mL.
